Laboratory results: ChEMBL document CHEMBL3351265
Values belong to the compound of their own block, whether it stands above or below them. Calls of active or inactive are those of the source. The rule behind the calls is not given here.

How the values were obtained:
[1] = Reduction in EED protein expression in human Toledo cells at 2 to 8 uM after 72 hrs by Western blot analysis; assay type: functional, cell-based
How it was run: (§1)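 DB (mutant EZH2) or Toledo (wild-type EZH2) DLBCL cells treated with compound for 72 h; lysed in RIPA buffer; 30 μg total protein resolved by SDS-PAGE, blotted to PVDF, probed for EZH2, EED, SUZ12 or H3K27me3 with HRP secondary and chemiluminescent detection; total histone H3 as loading control; 10 μM EPZ005687 as reference inhibitor.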

[2] = Reduction in EZH2 protein expression in human Toledo cells at 2 to 8 uM after 72 hrs by Western blot analysis; assay type: functional, cell-based; how it was run: as §1
[3] = Reduction in SUZ12 protein expression in human Toledo cells at 2 to 8 uM after 72 hrs by Western blot analysis; assay type: functional, cell-based; how it was run: as §1
[4] = test system: DB; assay: Reduction in EED protein expression in human DB cells at 7.5 to 30 uM after 72 hrs by Western blot analysis; assay type: functional, cell-based; how it was run: as §1
[5] = test system: DB; assay: Reduction in EZH2 protein expression in human DB cells at 7.5 to 30 uM after 72 hrs by Western blot analysis; assay type: functional, cell-based; how it was run: as §1
[6] = test system: DB; assay: Reduction in SUZ12 protein expression in human DB cells at 7.5 to 30 uM after 72 hrs by Western blot analysis; assay type: functional, cell-based; how it was run: as §1
[7] = Reduction in EZH2 protein expression in human Toledo cells after 72 hrs by Western blot analysis; assay type: functional, cell-based; how it was run: as §1
[8] = Reduction in EED protein expression in human Toledo cells after 72 hrs by Western blot analysis; assay type: functional, cell-based; how it was run: as §1
[9] = Reduction in SUZ12 protein expression in human Toledo cells after 72 hrs by Western blot analysis; assay type: functional, cell-based; how it was run: as §1
[10] = test system: DB; assay: Reduction in EZH2 protein expression in human DB cells after 72 hrs by Western blot analysis; assay type: functional, cell-based; how it was run: as §1
[11] = test system: DB; assay: Reduction in EED protein expression in human DB cells after 72 hrs by Western blot analysis; assay type: functional, cell-based; how it was run: as §1
[12] = test system: DB; assay: Reduction in SUZ12 protein expression in human DB cells after 72 hrs by Western blot analysis; assay type: functional, cell-based; how it was run: as §1
[13] = test system: DB; assay: Antiproliferative activity against human DB cells after 7 days by CCK-8 assay; assay type: functional, cell-based
How it was run: (§2)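 DLBCL lines from ATCC grown in RPMI 1640 with 10% FBS and Pen/Strep; 1−2 × 10^4 cells per well seeded in serum-containing medium with compound, triplicate cultures; 7 days incubation; viability by CCK-8 absorbance at 450 nm (600 nm reference), expressed as percentage of absorbance relative to control cells.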

[14] = test system: SU-DHL-6; assay: Antiproliferative activity against human SU-DHL6 cells after 7 days by CCK-8 assay; assay type: functional, cell-based; how it was run: as §2
[15] = test system: SUD4; assay: Antiproliferative activity against human SU-DHL4 cells after 7 days by CCK-8 assay; assay type: functional, cell-based; how it was run: as §2
[16] = test system: Pfeiffer; assay: Antiproliferative activity against human Pfeiffer cells after 7 days by CCK-8 assay; assay type: functional, cell-based; how it was run: as §2
[17] = test system: Toledo; assay: Antiproliferative activity against human Toledo cells after 7 days by CCK-8 assay; assay type: functional, cell-based; how it was run: as §2
[18] = test system: SU-DHL-6; assay: Antiproliferative activity against human SU-DHL6 cells at 5 uM after 7 days by CCK-8 assay in presence of 5 uM EPZ005687; assay type: functional, cell-based
[19] = test system: SUD4; assay: Antiproliferative activity against human SU-DHL4 cells at 5 uM after 7 days by CCK-8 assay in presence of 5 uM EPZ005687; assay type: functional, cell-based
[20] = test system: Pfeiffer; assay: Antiproliferative activity against human Pfeiffer cells at 5 uM after 7 days by CCK-8 assay in presence of 5 uM EPZ005687; assay type: functional, cell-based
[21] = test system: DB; assay: Antiproliferative activity against shRNA-treated human DB cells at 2.5 to 15 uM after 3 days by Alamar blue assay; assay type: functional, cell-based
How it was run: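 DB cells transduced with lentiviral pSICOR shRNA (mock, shEED or shEZH2); 5000 cells per well in serum-containing medium with compound, triplicate cultures; 3 days incubation; alamar blue added, plates incubated at 37 °C and read at 560 nm.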

[22] = target: Polycomb protein EED (Homo sapiens) (UniProt O75530)
Sequence of Polycomb protein EED (Homo sapiens) (O75530 2-441 limits assumed): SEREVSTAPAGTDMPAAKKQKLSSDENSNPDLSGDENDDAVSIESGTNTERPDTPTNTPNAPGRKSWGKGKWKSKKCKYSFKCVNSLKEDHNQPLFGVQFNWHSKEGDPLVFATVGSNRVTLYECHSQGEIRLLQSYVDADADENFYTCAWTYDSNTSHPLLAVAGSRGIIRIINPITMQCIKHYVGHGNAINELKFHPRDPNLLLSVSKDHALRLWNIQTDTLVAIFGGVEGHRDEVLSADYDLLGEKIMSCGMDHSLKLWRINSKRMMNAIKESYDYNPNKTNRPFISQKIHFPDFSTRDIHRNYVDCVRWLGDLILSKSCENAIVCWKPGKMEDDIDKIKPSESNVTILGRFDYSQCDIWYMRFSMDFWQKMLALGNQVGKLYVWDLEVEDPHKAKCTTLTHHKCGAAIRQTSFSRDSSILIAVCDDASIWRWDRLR

[23] = target: Polycomb protein EED (Homo sapiens) (UniProt O75530); remark: listed apart in the source
[24] = target: Polycomb protein EED (Homo sapiens) (UniProt O75530); remark: listed apart in the source
[25] = target: Polycomb protein EED (Homo sapiens) (UniProt O75530); remark: listed apart in the source
[26] = target: Polycomb protein EED (Homo sapiens) (UniProt O75530); remark: listed apart in the source
[27] = test system: Polycomb protein EED (Homo sapiens), O75530 [V112E]; conditions: 200 uM
Sequence of Polycomb protein EED (Homo sapiens), O75530 [V112E] (O75530 whole entry V112E): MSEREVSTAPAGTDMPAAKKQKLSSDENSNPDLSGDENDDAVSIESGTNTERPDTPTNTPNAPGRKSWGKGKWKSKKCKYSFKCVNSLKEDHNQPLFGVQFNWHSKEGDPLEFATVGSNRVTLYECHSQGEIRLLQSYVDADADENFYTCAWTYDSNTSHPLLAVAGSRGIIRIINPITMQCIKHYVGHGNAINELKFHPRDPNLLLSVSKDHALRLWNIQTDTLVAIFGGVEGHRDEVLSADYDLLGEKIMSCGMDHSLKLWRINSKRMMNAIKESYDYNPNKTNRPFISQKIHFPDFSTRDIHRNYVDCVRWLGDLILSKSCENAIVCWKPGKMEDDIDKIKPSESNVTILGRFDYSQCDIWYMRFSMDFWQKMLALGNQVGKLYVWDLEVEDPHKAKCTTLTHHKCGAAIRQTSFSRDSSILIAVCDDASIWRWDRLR

[28] = test system: Polycomb protein EED (Homo sapiens), O75530 [L123E]; conditions: 200 uM
Sequence of Polycomb protein EED (Homo sapiens), O75530 [L123E] (O75530 whole entry L123E): as the sequence (O75530 whole entry V112E) above, with E112V, L123E counted along it

[29] = test system: Polycomb protein EED (Homo sapiens), O75530 [L246E]; conditions: 200 uM
Sequence of Polycomb protein EED (Homo sapiens), O75530 [L246E] (O75530 whole entry L246E): as the sequence (O75530 whole entry V112E) above, with E112V, L246E counted along it

[30] = test system: Polycomb protein EED (Homo sapiens), O75530 [L315D]; conditions: 200 uM
Sequence of Polycomb protein EED (Homo sapiens), O75530 [L315D] (O75530 whole entry L315D): as the sequence (O75530 whole entry V112E) above, with E112V, L315D counted along it

[31] = test system: Polycomb protein EED (Homo sapiens), O75530 [L353A]; conditions: 200 uM
Sequence of Polycomb protein EED (Homo sapiens), O75530 [L353A] (O75530 whole entry L353A): as the sequence (O75530 whole entry V112E) above, with E112V, L353A counted along it

[32] = test system: Polycomb protein EED (Homo sapiens), O75530 [F356Y]; conditions: 200 uM
Sequence of Polycomb protein EED (Homo sapiens), O75530 [F356Y] (O75530 whole entry F356Y): as the sequence (O75530 whole entry V112E) above, with E112V, F356Y counted along it

[33] = test system: Toledo; assay: Antiproliferative activity against human Toledo cells by flow cytometry
[34] = test system: SU-DHL-6; assay: Antiproliferative activity against human SU-DHL6 cells after 7 days by CCK8 assay
[35] = test system: SUD4; assay: Antiproliferative activity against human SU-DHL4 cells after 7 days by CCK8 assay
[36] = test system: Pfeiffer; assay: Antiproliferative activity against human Pfeiffer cells after 7 days by CCK8 assay
[37] = test system: DB; assay: Antiproliferative activity against human DB cells after 72 h by flow cytometry in presence of EPZ005687
[38] = test system: DB; assay: Antiproliferative activity against human DB cells at 5 uM after 72 hrs by flow cytometry in presence of 5 uM EPZ005687
[39] = test system: Toledo; assay: Antiproliferative activity against human Toledo cells at 5 uM after 72 hrs by flow cytometry in presence of 5 uM EPZ005687
[40] = Reduction in EED protein expression in human Toledo cells at 10 uM after 72 hrs by Western blot analysis; assay type: functional, cell-based; how it was run: as §1
[41] = Reduction in EZH2 protein expression in human Toledo cells at 10 uM after 72 hrs by Western blot analysis; assay type: functional, cell-based; how it was run: as §1
[42] = Reduction in SUZ12 protein expression in human Toledo cells at 10 uM after 72 hrs by Western blot analysis; assay type: functional, cell-based; how it was run: as §1
[43] = test system: DB; assay: Reduction in EED protein expression in human DB cells at 10 uM after 72 hrs by Western blot analysis; assay type: functional, cell-based; how it was run: as §1
[44] = test system: DB; assay: Reduction in EZH2 protein expression in human DB cells at 10 uM after 72 hrs by Western blot analysis; assay type: functional, cell-based; how it was run: as §1
[45] = test system: DB; assay: Reduction in SUZ12 protein expression in human DB cells at 10 uM after 72 hrs by Western blot analysis; assay type: functional, cell-based; how it was run: as §1

SMILES: COc1cccc2c1C(=O)c1c(O)c3c(c(O)c1C2=O)C[C@@](O)(C(=O)CO)C[C@@H]3O[C@H]1C[C@H](N)[C@H](O)[C@H](C)O1
Activity [1]: inactive
Activity [2]: inactive
Activity [3]: inactive
Activity [4]: inactive
Activity [5]: inactive
Activity [6]: inactive

ΔTm [22]: 4.08 °C
ΔTm [23]: 4.29 °C
ΔTm [24]: 3.44 °C
ΔTm [25]: 2 °C
ΔTm [26]: 1.64 °C
Tm [27]: 38.2 °C
Tm [28]: 38.2 °C
Tm [29]: 38.1 °C
Tm [30]: 38.1 °C
Tm [31]: 38.2 °C
Tm [32]: 38.2 °C
SMILES: COc1ccc(CCN2CCC(Nc3nc4ccccc4n3Cc3ccc(F)cc3)CC2)cc1
Activity [7]: Active
Activity [8]: Active
Activity [9]: Active
Activity [10]: Active
Activity [11]: Active
Activity [12]: Active
Activity [13]: Active
Activity [14]: Active
Activity [15]: Active
Activity [16]: Active
Activity [17]: Active
Activity [18]: Active
Activity [19]: Active
Activity [20]: Active
Activity [21]: inactive
Activity [33]: Active
Activity [34]: Active
Activity [35]: Active
Activity [36]: Active
Activity [37]: Active
Activity [38]: Active
Activity [39]: Active

SMILES: Cc1cc(C)c(CNC(=O)c2cc(-c3ccc(CN4CCOCC4)cc3)cc3c2cnn3C2CCCC2)c(=O)[nH]1
Activity [40]: inactive
Activity [41]: inactive
Activity [42]: inactive
Activity [43]: inactive
Activity [44]: inactive
Activity [45]: inactive
